Holding throughout (format): functional
The species named for experiment [1] is Gallus gallus. The experiment is described as follows: Stimulation of angiogenesis of fertilized chicken egg membrane assessed as stimulation of blood vessel formation at 10 ug/CAM after 48 hrs by CAM assay. The method, boiled down: (§1)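 Chick chorioallantoic membrane model. Filter disks are soaked in 3 mg/mL cortisone acetate in 95% ethanol, air-dried, then saturated with test agent, L-T4 or FGF, and placed on the CAM. Agents are tested at 10 µg/CAM. Tissue beneath the disk is harvested after 48 h and examined by stereomicroscope at 50× with digital image capture. Data are mean ± SEM, n = 8.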

For a further experiment, the system named is Mus musculus. The experiment is described as follows: Stimulation of angiogenesis in Matrigel plug implanted C57BL/6 mouse assessed as increase of hemoglobin level after 14 days at 10 ug/plug by Matrigel assay. The method, boiled down:
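Mouse subcutaneous Matrigel plug. Matrigel is kept cold and compound is added with or without agonist. Plugs are injected subcutaneously at three sites per animal, 100 µL total. On day 14 the plugs are collected, homogenized in ddH2O and centrifuged 4000 rpm for 10 min. Supernatant is mixed with Drabkin's reagent for 15–30 min, A540 is read, and hemoglobin (mg/mL) is taken from a standard curve. Three implants per mouse, n = 6 per group.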

Experiment [2] is filed under the species Gallus gallus. The experiment is described as follows: Antiangiogenesis of fertilized chicken egg membrane assessed as inhibition of FGF-induced blood vessel formation at 10 ug/CAM after 48 hrs by CAM assay. The method, boiled down:
as §1

Structures are written as SMILES.

For the compound `CNC(Cc1cc(I)c(Oc2cc(I)c(O)c(I)c2)c(I)c1)C(=O)O` (configuration not stated), the Activity in the experiment listed under Gallus gallus [1] was determined as 44%; in the experiment with Mus musculus it was 87%.
`CC(C)(C)OC(=O)NC(Cc1cc(I)c(Oc2cc(I)c(OCC3CO3)c(I)c2)c(I)c1)C(=O)OCC1CO1` (configuration not stated): the Activity was found to be 56% in the experiment listed under Gallus gallus [1] and 0% in the experiment on Mus musculus.
The term inhibition denotes the percentage by which the read-out fell short of the control. For `CCNC(Cc1cc(I)c(Oc2cc(I)c(O)c(I)c2)c(I)c1)C(=O)OCC` (configuration not stated), in the experiment filed under Gallus gallus [2], the inhibition came out at 38%.
As to `CCCC(=O)NC(Cc1cc(I)c(Oc2cc(I)c(O)c(I)c2)c(I)c1)C(=O)O` (configuration not stated), the Activity in the experiment listed under Gallus gallus [1] came to 34%; in the experiment with Mus musculus, 62%.
With `CC(C)[Si](OC(=O)C(Cc1cc(I)c(Oc2cc(I)c(O)c(I)c2)c(I)c1)NC(=O)OC(C)(C)C)(C(C)C)C(C)C` (configuration not stated), the results for the Activity in the experiment listed under Gallus gallus [1] and in the experiment on Mus musculus were 4% and 0%, respectively.
Regarding `CC(C)[Si](OC(=O)C(Cc1cc(I)c(Oc2cc(I)c(OCC3CO3)c(I)c2)c(I)c1)NC(=O)OC(C)(C)C)(C(C)C)C(C)C` (configuration not stated), the Activity stood at 34% in the experiment filed under Gallus gallus [1] and 0% in the experiment on Mus musculus.
As for `CC(=O)NC(Cc1cc(I)c(Oc2cc(I)c(OC(C)=O)c(I)c2)c(I)c1)C(=O)O` (configuration not stated), the Activity in the experiment filed under Gallus gallus [1] stood at 67%; in the experiment on Mus musculus, 95%.
For the compound `N[C@@H](Cc1cc(I)c(Oc2cc(I)c(O)c(I)c2)c(I)c1)C(=O)O` [LEVOTHYROXINE], the Activity in the experiment listed under Gallus gallus [1] came out at 88%; in the experiment on Mus musculus, 100%.
With `CCNC(Cc1cc(I)c(Oc2cc(I)c(O)c(I)c2)c(I)c1)C(=O)O` (configuration not stated), the figures for the Activity in the experiment filed under Gallus gallus [1] and in the experiment on Mus musculus were 86% and 45%, respectively.
